For series [1], the target named is T1, RecQ-like DNA helicase BLM (Homo sapiens, UniProt P54132). Put plainly: Inhibition of BLM (unknown origin) by gel-based DNA unwinding assay. The following applies: for pIC50: read-out: IC50.
Series [2] addresses T2, ATP-dependent DNA helicase Q1 (Homo sapiens, UniProt P46063).
T2 sequence (P46063 whole entry): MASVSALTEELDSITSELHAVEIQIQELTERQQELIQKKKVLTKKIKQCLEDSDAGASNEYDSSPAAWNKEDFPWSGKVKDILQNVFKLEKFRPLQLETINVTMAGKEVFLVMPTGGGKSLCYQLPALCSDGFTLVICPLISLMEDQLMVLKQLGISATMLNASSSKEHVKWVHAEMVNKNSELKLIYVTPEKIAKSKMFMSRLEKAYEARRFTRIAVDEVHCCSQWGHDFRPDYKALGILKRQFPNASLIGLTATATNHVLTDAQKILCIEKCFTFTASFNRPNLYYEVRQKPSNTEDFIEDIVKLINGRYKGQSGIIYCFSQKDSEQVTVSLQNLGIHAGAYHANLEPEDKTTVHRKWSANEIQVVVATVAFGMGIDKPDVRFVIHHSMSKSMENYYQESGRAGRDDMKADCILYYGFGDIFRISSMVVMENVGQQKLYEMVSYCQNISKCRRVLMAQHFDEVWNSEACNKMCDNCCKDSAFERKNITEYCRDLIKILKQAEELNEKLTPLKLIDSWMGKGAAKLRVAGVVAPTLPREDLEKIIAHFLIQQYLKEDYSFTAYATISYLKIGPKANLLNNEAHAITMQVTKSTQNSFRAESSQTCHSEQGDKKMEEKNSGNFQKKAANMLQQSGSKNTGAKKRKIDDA
The series can be described thus: Inhibition of RECQ1 (unknown origin) by gel-based DNA unwinding assay.

Series [3] is filed under the species Homo sapiens. Put plainly: Selectivity ratio of IC50 for WRN (unknown origin) to IC50 for BLM (unknown origin).
Series [4] addresses Bifunctional 3'-5' exonuclease/ATP-dependent helicase WRN (Homo sapiens, UniProt Q14191). Put plainly: Inhibition of WRN (unknown origin) by gel-based DNA unwinding assay.
The target in series [5] is T1, RecQ-like DNA helicase BLM. The series can be described thus: Inhibition of BLM in human PSNF5 cells assessed as increase of sister chromatid exchange at 1 to 5 uM. It counts as cell-based. The gist of the method: (§1)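 Used an isogenic pair of cell lines derived from GM08505 Bloom syndrome cells: PSNF5 (expresses BLM) and PSNG13 (lacks BLM). Cells were treated across a dose range and sister chromatid exchange frequency was scored.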

The nature of series [6]: Metabolic stability of the compound in mouse plasma assessed as compound remaining after 5 hrs. The class given is ADME, cell-free. The following applies: read-out: Stability.
Series [7] in a line: Kinetic solubility of the compound in PBS buffer at pH 7.4. The class given is physicochemical. The following applies: read-out: Kinetic_solubility. The gist of the method:
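Kinetic solubility in PBS, pH 7.4, determined by chemiluminescent nitrogen detection (CLND) and by UV-Vis detection.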

The test system of a further series is Liver. The series can be described thus: Half life in mouse liver microsomes in presence of NADPH. It counts as ADME, Microsome.
Series [8] has as its target T1, RecQ-like DNA helicase BLM. The series can be described thus: Displacement of TAMRA-labeled oligonucleotide from BLM (unknown origin).
The target in series [9] is T1, RecQ-like DNA helicase BLM. Put plainly: Non-competitive inhibition of BLM (unknown origin) using ATP by Lineweaver-Burk double reciprocal plot analysis.
The species entered for series [10] is Homo sapiens. The series can be described thus: Increase of sister chromatid exchange in human BLM-deficient PSNG13 cells at 1 to 5 uM. The class given is functional. The gist of the method: as §1
The target in series [11] is T1, RecQ-like DNA helicase BLM. Put plainly: Inhibition of BLM (unknown origin) binding to single-stranded DNA by fluorescence polarization analysis.

pIC50: −log10 of the molar value. Converted amounts (≈) assume the structure as drawn. The source made the active and inactive calls. The rule behind the calls is not given here. Where only a bound is given, the exact number is not on record here.

Chain of Bifunctional 3'-5' exonuclease/ATP-dependent helicase WRN (Q14191 whole entry): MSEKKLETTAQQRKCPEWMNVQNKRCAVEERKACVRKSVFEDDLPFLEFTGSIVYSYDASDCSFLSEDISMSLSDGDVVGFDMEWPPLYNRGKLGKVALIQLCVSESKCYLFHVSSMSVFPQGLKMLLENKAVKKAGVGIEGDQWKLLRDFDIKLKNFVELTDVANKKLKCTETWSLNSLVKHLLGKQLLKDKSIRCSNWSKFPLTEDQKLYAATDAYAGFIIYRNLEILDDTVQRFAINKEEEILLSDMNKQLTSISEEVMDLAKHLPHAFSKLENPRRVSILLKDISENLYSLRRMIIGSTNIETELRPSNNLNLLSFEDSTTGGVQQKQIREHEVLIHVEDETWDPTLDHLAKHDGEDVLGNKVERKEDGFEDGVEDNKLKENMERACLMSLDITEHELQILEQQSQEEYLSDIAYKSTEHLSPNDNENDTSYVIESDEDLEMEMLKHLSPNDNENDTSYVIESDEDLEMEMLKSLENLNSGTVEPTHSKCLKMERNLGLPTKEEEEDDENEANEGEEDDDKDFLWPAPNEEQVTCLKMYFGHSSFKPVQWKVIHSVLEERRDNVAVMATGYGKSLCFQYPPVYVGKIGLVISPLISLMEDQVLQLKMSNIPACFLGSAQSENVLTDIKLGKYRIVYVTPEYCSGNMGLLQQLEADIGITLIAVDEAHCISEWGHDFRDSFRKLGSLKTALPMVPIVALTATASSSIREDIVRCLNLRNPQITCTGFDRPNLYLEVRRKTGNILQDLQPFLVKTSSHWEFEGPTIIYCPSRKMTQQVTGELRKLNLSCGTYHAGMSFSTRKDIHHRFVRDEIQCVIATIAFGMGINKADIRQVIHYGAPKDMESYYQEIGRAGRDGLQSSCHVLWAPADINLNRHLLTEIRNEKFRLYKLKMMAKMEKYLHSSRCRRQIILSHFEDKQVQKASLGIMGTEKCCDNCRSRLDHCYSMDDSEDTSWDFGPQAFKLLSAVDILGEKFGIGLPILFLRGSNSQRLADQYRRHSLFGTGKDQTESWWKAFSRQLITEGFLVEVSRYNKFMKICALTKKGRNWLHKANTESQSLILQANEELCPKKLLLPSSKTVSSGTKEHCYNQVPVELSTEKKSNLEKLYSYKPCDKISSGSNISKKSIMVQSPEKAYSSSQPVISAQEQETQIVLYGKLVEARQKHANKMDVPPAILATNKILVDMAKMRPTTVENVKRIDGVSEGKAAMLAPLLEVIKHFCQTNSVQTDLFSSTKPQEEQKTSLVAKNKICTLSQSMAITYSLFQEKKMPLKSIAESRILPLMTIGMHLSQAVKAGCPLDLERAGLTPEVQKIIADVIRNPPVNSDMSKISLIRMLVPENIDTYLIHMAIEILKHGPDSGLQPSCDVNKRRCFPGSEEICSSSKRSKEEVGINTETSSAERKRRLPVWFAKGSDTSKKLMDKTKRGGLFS
T1 sequence (P54132 whole entry): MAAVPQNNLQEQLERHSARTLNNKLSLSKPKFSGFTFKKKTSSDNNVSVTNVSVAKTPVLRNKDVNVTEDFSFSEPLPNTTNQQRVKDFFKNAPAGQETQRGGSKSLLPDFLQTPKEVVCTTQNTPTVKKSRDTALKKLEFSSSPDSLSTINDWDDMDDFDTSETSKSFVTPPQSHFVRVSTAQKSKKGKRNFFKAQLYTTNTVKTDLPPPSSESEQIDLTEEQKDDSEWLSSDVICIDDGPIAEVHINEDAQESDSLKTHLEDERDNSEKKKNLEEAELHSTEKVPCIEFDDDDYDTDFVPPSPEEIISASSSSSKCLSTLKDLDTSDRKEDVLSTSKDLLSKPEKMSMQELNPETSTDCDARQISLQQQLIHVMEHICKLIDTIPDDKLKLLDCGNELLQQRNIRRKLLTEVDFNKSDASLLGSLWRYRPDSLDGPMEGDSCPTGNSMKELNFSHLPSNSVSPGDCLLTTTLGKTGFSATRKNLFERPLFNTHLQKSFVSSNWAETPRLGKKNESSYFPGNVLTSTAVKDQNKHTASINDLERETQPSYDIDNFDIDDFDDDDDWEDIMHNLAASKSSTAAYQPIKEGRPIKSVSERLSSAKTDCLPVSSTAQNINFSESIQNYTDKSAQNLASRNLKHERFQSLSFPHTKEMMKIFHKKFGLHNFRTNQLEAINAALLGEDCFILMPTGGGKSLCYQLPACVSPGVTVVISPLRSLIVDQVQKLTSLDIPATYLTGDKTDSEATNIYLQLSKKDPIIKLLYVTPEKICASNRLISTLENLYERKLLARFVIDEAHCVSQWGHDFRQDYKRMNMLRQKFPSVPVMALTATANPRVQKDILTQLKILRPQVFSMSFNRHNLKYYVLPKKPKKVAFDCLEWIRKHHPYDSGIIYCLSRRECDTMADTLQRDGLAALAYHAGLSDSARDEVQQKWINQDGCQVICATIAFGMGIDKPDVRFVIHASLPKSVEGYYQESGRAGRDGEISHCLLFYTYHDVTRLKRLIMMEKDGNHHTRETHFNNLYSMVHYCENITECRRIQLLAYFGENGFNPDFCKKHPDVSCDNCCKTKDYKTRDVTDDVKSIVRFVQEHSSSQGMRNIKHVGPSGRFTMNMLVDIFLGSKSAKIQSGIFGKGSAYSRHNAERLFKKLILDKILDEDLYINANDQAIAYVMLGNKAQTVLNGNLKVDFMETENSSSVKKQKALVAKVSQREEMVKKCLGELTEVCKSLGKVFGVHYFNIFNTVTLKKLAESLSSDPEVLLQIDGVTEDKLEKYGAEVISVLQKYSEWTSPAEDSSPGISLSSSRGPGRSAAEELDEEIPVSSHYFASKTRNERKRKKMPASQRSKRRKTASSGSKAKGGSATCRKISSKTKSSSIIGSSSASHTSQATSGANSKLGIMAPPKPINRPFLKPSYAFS

`O=C(Nc1ccccc1)Nc1nnc(-c2ccncc2)s1`: in [1], the IC50 entry is reported as “Not Active”.
Take `N#Cc1ccc(NC(=O)Nc2nnc(-c3ccncc3)s2)cc1`: the pIC50 in series [1] is 5.10.
For `O=C(Nc1ccc(Cl)c(Cl)c1)N1CCC(c2ccncc2)C1` (stereo not given), the IC50 result in [1] is given as “Not Active”.
With `N#Cc1cc(NC(=O)Nc2nnc(-c3ccncc3)s2)ccc1F`, the pIC50 in series [1] was 6.52; in series [2], under 4.30; in [4], 5.66. Moreover, in the series filed under Homo sapiens [3], the Ratio IC50 was 7.3.
Turning to `O=C(Nc1nnc(-c2ccncc2)s1)Oc1ccc2ccccc2c1`, in series [1], the IC50 entry is listed as “Not Active”.
On the same count and under the same terms, for `O=C(Nc1ccc(Cl)c(Cl)c1)Nc1ncc(-c2ccncc2)s1` the value was “Not Active”.
With `O=C(Nc1ccc(Cl)c(Cl)c1)Nc1nc(-c2ccncc2)cs1`, the pIC50 in series [1] is 4.55.
On the same count and under the same terms, for `O=C(Nc1ccc(-n2ccnc2)c(F)c1)Nc1nnc(-c2ccncc2)s1` the value was 5.00; for `O=C(Nc1ccc(Cl)c(Cl)c1)Nc1nnc(-c2cccnc2)s1`, 5.46.
In the case of `O=C(Nc1ccc(Cl)c(Cl)c1)Nc1nnc(-c2ccccn2)s1`, in series [1], the IC50 result was “Not Active”.
As for `O=C(Nc1ccc(Cl)c([N+](=O)[O-])c1)Nc1nnc(-c2ccncc2)s1`, in series [1], the negative-log IC50 (pIC50) was 5.89.
`N#Cc1cccc(NC(=O)Nc2nnc(-c3ccncc3)s2)c1`: in [1], the pIC50 was 5.05.
Still for that read-out and setting: for `N#Cc1ccc(NC(=O)Nc2nnc(-c3ccncc3)s2)cc1C(F)(F)F` the value was 5.25.
With `N#Cc1cc(NC(=O)Nc2nnc(-c3ccncc3)s2)ccc1Br`, the figures for the pIC50 in series [1], in [2] and in series [4] were 6.96, under 4.30 and 5.96, respectively. The Ratio IC50 in the series filed under Homo sapiens [3] was found to be 10.
As to `N#C/N=C(/Nc1ccc(F)c(C(F)(F)F)c1)Nc1nnc(-c2ccncc2)s1`, in series [1], the IC50 entry is given as “Not Active”.
As for `Nc1cc(NC(=O)Nc2nnc(-c3ccncc3)s2)ccc1Cl`, the pIC50 in series [1] is 4.95.
On the same count and under the same terms, in the case of `N#Cc1cc(NC(=O)Nc2nnc(-c3ccncc3)s2)ccc1-c1ccc[nH]1` it was 5.74; in that of `Cc1cc(NC(=O)Nc2nnc(-c3ccncc3)s2)ccc1Br`, 4.87; in that of `Cc1cc(NC(=O)Nc2nnc(-c3ccncc3)s2)ccc1-c1cn[nH]c1`, 4.77.
In the case of `O=C(Nc1ccc(Cl)c(Cl)c1)Nc1nnc(C2CCCCC2)s1`, the IC50 entry in [1] is “Not Active”.
`Cc1cc(NC(=O)Nc2nnc(-c3ccncc3)s2)ccc1C#N`: in series [1], the pIC50 is 5.49.
Consider `Cc1cc(NC(=O)Nc2nnc(-c3ccncc3)s2)ccc1F`, for which the pIC50 in [1] was 4.80.
For the compound `O=C(Nc1ccc(Cl)c(Cl)c1)Nc1nnc(NC2CCNCC2)s1`, the IC50 entry in series [1] is given as “Not Active”.
`O=C(Nc1ccc(Cl)c(Cl)c1)Nc1ccnc(-c2ccncc2)n1`: the IC50 entry in series [1] was “Not Active”.
Take `N#Cc1cc(NC(=O)Nc2nnc(-c3ccncc3)s2)ccc1-c1cn[nH]c1`: the inhibition result in [5] and in series [11] was “Dose-dependent effect” each time. Besides, in series [6], the remaining at 5 h turned out to be 100%. The solubility kinetic in series [7] amounted to 10 µM (≈ 3.88 µg/mL). Moreover, the pIC50 was 5.96 in series [1], under 4.30 in [2] and 5.15 in [4]. In the series with Liver, the t1/2 is listed as over 80 min. The inhibition entry in series [8] and in series [9] was “Active” throughout. In addition, in the series filed under Homo sapiens [3], the Ratio IC50 came out at 6.5. Also, the result in the series listed under Homo sapiens [10] was inactive.
For `O=C(Nc1ccc(F)c(C(F)(F)F)c1)Nc1nnc(-c2ccncc2)s1`, in [6], the remaining at 5 h was 100%. The solubility kinetic in series [7] came to 1 µM (≈ 0.383 µg/mL). Moreover, the results for the pIC50 in series [2] and in [4] were under 4.30 and 5.57, respectively. Moreover, the t1/2 in the series with Liver is given as over 80 min.
Take `O=S(=O)(Cc1ccc(Cl)c(Cl)c1)Nc1nnc(-c2ccncc2)s1`: in [1], the IC50 entry was “Not Active”.
On to `Nc1ccc(NC(=O)Nc2nnc(-c3ccncc3)s2)cc1C(F)(F)F`, for which the pIC50 in series [1] is 4.40.
Regarding `N#Cc1cc(NC(=O)Nc2nnc(-c3ccncc3)s2)ccc1Cl`, the pIC50 in series [1] is 7.00; in series [4], 5.80. Moreover, the Ratio IC50 in the series filed under Homo sapiens [3] was determined as 16.
In the case of `CN(C(=O)Nc1ccc2ccccc2c1)c1nnc(-c2ccncc2)s1`, in [1], the IC50 entry is recorded as “Not Active”.
With `O=C(Nc1ccc(-n2cncn2)c(F)c1)Nc1nnc(-c2ccncc2)s1`, in series [1], the pIC50 is 4.85.
Still for that read-out and setting: in the case of `N#Cc1ccc(NC(=O)Nc2nnc(-c3ccncc3)s2)cc1Cl` it was 5.80; in that of `O=C(Nc1ccc(Br)cc1)Nc1nnc(-c2ccncc2)s1`, 4.90.
On the same count and under the same terms, in the case of `O=C(Nc1ccc(Cl)c(Cl)c1)Nc1cccc(-c2ccncc2)n1` it was 5.40; in that of `S=C(Nc1ccc(Cl)c(Cl)c1)Nc1nnc(-c2ccncc2)s1`, 5.40; in that of `O=C(Nc1ccc(-c2cn[nH]c2)c(C(F)(F)F)c1)Nc1nnc(-c2ccncc2)s1`, 4.85.
Regarding `O=C(Nc1ccc(Cl)c(Cl)c1)Nc1nnc(-c2ccncc2)o1`, in series [1], the IC50 entry was “Not Active”.
Same read-out and setting: in the case of `CN1CCN(c2nnc(NC(=O)Nc3ccc(Cl)c(Cl)c3)s2)CC1` it was “Not Active”; in that of `O=C(Cc1ccc2ccccc2c1)Nc1nnc(-c2ccncc2)s1`, “Not Active”.
With `O=C(Nc1ccc(Br)c(Br)c1)Nc1nnc(-c2ccncc2)s1`, the pIC50 is 5.68 in [1] and 5.54 in series [4]. In addition, the Ratio IC50 in the series listed under Homo sapiens [3] was found to be 1.4.
As to `O=C(Nc1ccc(F)c(F)c1)Nc1nnc(-c2ccncc2)s1`, the pIC50 in series [1] is 5.05.
With `O=C(Nc1ccc(Cl)c(Cl)c1)N1CCN(c2ccncc2)CC1`, the IC50 result in series [1] is recorded as “Not Active”.
For the compound `O=C(Nc1ccc(F)cc1)Nc1nnc(-c2ccncc2)s1`, the pIC50 in series [1] is 4.85.
Consider `O=C(Nc1ccc(Cl)c(Cl)c1)Nc1nnc(-c2ccncc2)s1`, for which the values for the pIC50 in [1], in series [2] and in series [4] were 5.85, under 4.30 and 5.47, respectively. For the same compound, the Ratio IC50 in the series listed under Homo sapiens [3] worked out at 2.4.
Regarding `O=C(Nc1ccc(Cl)c(Cl)c1)Nc1ccc(-c2ccncc2)s1`, in [1], the IC50 result is “Not Active”.
On the same count and under the same terms, in the case of `O=C(Nc1ccc(Cl)c(Cl)c1)Nc1nnc(N2CCNCC2)s1` it was “Not Active”.
As to `O=C(Nc1ccc(Cl)cc1)Nc1nnc(-c2ccncc2)s1`, the negative logarithm of the IC50 (pIC50) in [1] was 4.40.
As for `O=C(Nc1ccc(-n2cncn2)c(C(F)(F)F)c1)Nc1nnc(-c2ccncc2)s1`, the pIC50 in series [1] is 4.44.
Turning to `O=C(Nc1ccc(Cl)c(Cl)c1)Nc1nnc(-c2ccccc2)s1`, the IC50 result in [1] is recorded as “Not Active”.
Turning to `O=C(Nc1ccc(Cl)c(Cl)c1)NC1CCN(c2ccncc2)CC1`, in [1], the IC50 entry is reported as “Not Active”.
`Cc1cc(NC(=O)Nc2nnc(-c3ccncc3)s2)ccc1Cl`: the pIC50 in series [1] was 5.10.
On the same count and under the same terms, in the case of `NC(=Nc1ccc(Cl)c(Cl)c1)Nc1nnc(-c2ccncc2)s1` it was 4.85.
On the same count and under the same terms, in the case of `O=C(Nc1ccc(Cl)c(C(F)(F)F)c1)Nc1nnc(-c2ccncc2)s1` it was 5.15.
Consider `O=c1c(Nc2ccc(Cl)c(Cl)c2)c(Nc2nnc(-c3ccncc3)s2)c1=O`, for which the pIC50 in [1] is 5.37.
On to `O=C(Nc1ccc(Cl)c(Cl)c1)Nc1cc(-c2ccncc2)n[nH]1`, for which the IC50 result in [1] is recorded as “Not Active”.
On to `Nc1ccc(-c2nnc(NC(=O)Nc3ccc(Cl)c(Cl)c3)s2)cc1`, for which the pIC50 in series [1] is 4.31.
Still for that read-out and setting: for `N#Cc1ccc(NC(=O)Nc2nnc(-c3ccncc3)s2)cc1Br` the value was 6.04.

Values taken from ChEMBL document CHEMBL2424634, “Synthesis and SAR studies of 5-(pyridin-4-yl)-1,3,4-thiadiazol-2-amine derivatives as potent inhibitors of Bloom helicase” (Bioorg Med Chem Lett, 2013).
